Among the data in ChEMBL document CHEMBL3616441, “Discovery of a Selective and CNS Penetrant Negative Allosteric Modulator of Metabotropic Glutamate Receptor Subtype 3 with Antidepressant and Anxiolytic Activity in Rodents” (J Med Chem, 2015) are IC50, EC50 and Activity values, retold here.

Active and inactive are the calls of the source. The rule behind the calls is not given here.

The target of test [1] is Metabotropic glutamate receptor 3 (Rattus norvegicus, UniProt P31422). Nature of the test: Negative allosteric modulation of rat mGlu3 receptor assessed as calcium mobilization by cell based fluorescence assay. In kind it is functional. In short, it runs like this: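 Cell line stably expressing rat mGlu3 with the promiscuous G-protein Gα15. Calcium mobilization with fluorescence read-out, inhibition of the glutamate response. Full concentration-response curves, top concentration 30 μM. % Glu Max is the response with 30 μM test compound as a percentage of the maximal response to 100 μM glutamate. Values averaged over n-3.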
Metabotropic glutamate receptor 3, sequence (P31422 whole entry): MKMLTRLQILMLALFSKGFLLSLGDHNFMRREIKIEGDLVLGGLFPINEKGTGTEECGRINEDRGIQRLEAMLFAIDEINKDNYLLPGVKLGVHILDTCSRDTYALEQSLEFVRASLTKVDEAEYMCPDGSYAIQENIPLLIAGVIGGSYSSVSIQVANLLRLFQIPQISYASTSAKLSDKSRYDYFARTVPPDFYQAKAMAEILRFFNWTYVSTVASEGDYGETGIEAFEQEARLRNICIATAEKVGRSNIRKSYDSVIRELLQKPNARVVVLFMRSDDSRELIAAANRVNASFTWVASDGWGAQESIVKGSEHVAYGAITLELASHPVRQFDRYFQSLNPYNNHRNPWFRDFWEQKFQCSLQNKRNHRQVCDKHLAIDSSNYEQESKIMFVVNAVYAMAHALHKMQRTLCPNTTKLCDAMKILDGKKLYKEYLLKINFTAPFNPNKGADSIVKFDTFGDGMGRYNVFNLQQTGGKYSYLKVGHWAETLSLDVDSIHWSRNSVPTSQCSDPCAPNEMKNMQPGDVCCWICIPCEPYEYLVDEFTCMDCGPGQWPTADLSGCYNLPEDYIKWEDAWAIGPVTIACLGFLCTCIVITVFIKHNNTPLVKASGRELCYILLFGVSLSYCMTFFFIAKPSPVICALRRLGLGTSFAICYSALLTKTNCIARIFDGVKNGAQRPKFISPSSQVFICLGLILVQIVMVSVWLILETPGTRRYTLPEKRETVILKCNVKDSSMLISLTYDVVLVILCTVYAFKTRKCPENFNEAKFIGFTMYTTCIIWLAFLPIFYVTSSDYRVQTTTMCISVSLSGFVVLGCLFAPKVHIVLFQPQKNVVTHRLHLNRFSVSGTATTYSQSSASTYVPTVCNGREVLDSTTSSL
(Calcium flux is commonly read through the fluorescence of an indicator in the cells.)

Test [2] deals with Metabotropic glutamate receptor 5 (Rattus norvegicus, UniProt P31424). Nature of the test: Modulation of rat mGlu5 receptor assessed as calcium mobilization by cell based fluorescence assay. Type of test: functional. Put shortly: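 Calcium mobilization assay with fluorescence read-out in cells expressing mGlu5; full concentration-response curves; % Glu Max is the amplitude of response with 30 μM test compound as a percentage of the maximal response to 100 μM glutamate; values averaged over n-3.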
Metabotropic glutamate receptor 5, sequence (P31424 whole entry): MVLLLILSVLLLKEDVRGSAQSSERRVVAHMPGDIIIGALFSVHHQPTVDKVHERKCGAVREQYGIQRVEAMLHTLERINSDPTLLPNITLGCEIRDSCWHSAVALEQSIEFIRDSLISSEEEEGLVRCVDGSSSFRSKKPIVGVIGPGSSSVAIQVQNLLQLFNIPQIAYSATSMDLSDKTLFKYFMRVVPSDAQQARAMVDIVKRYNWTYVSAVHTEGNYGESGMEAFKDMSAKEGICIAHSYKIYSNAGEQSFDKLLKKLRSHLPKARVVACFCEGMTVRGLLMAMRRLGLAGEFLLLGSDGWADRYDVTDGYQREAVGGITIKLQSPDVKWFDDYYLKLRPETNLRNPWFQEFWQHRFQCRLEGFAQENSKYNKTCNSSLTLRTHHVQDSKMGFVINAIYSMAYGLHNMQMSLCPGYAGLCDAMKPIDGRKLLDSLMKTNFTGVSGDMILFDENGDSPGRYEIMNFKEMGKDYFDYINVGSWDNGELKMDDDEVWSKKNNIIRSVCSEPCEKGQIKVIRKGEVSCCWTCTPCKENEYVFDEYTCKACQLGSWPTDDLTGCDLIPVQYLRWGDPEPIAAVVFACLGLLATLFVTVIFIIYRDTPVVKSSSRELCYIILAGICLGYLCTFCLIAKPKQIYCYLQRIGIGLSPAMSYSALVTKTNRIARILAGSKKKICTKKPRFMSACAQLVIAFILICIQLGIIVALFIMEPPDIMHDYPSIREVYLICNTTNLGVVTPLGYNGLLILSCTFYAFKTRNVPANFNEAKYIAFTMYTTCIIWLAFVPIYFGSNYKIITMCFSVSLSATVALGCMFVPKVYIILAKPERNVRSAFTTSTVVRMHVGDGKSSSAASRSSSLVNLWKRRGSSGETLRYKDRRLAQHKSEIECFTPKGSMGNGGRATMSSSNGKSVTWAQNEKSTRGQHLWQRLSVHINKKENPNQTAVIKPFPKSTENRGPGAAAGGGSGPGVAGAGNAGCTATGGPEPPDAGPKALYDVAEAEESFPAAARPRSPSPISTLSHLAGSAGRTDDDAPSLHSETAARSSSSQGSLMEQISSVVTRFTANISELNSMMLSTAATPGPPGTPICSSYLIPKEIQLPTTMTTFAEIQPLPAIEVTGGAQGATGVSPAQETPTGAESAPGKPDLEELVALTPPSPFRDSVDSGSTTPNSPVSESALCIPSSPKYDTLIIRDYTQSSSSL

Test [3] deals with Metabotropic glutamate receptor 5 (Rattus norvegicus) (UniProt P31424). Nature of the test: Modulation of rat mGlu5 receptor assessed as assessed as calcium mobilization at 30 uM by cell based fluorescence assay. Type of test: functional.
Metabotropic glutamate receptor 5 (Rattus norvegicus), sequence (P31424 21-1203 limits assumed): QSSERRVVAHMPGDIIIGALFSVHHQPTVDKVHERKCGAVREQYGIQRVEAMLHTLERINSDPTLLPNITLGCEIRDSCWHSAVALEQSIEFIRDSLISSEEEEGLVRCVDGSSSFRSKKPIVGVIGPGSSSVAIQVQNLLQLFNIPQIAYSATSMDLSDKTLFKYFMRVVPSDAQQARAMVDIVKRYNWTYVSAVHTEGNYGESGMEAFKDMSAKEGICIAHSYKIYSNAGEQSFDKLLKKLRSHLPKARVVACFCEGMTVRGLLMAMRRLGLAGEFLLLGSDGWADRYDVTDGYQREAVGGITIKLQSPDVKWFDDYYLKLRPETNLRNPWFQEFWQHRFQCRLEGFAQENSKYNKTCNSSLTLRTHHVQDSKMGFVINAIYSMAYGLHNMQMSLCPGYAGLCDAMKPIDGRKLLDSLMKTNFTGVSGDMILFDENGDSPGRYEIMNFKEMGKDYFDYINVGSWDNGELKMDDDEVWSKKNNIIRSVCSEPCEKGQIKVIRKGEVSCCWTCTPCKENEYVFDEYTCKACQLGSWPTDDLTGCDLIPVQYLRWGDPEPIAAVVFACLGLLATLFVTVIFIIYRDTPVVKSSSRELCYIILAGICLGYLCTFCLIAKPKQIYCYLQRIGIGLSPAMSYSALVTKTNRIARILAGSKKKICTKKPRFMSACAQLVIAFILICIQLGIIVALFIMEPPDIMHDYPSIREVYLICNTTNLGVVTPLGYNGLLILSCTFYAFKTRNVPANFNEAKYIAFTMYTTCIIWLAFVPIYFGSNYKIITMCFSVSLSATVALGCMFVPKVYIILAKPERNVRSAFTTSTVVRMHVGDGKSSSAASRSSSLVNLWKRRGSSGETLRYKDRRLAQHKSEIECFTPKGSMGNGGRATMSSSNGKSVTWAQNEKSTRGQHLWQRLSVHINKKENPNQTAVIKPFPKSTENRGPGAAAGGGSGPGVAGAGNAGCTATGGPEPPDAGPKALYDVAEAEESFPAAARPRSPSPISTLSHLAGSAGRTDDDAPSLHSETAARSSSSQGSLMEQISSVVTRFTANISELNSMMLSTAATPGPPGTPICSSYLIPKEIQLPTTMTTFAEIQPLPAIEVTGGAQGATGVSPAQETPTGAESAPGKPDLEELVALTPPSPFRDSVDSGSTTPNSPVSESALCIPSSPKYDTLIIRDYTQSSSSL
Test [4] deals with Metabotropic glutamate receptor 3 (Rattus norvegicus) (UniProt P31422). Nature of the test: Negative allosteric modulation of rat mGlu3 receptor assessed as amplitude response at 30 uM relative to glutamate. In short, it runs like this: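 Calcium mobilization in cell line stably expressing rat mGlu3 with promiscuous Gα15; fluorescence read-out; amplitude of glutamate response with 30 μM test compound expressed as percentage of maximal response (100 μM glutamate); average of n = 3.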
Metabotropic glutamate receptor 3 (Rattus norvegicus), sequence (P31422 23-879 limits assumed): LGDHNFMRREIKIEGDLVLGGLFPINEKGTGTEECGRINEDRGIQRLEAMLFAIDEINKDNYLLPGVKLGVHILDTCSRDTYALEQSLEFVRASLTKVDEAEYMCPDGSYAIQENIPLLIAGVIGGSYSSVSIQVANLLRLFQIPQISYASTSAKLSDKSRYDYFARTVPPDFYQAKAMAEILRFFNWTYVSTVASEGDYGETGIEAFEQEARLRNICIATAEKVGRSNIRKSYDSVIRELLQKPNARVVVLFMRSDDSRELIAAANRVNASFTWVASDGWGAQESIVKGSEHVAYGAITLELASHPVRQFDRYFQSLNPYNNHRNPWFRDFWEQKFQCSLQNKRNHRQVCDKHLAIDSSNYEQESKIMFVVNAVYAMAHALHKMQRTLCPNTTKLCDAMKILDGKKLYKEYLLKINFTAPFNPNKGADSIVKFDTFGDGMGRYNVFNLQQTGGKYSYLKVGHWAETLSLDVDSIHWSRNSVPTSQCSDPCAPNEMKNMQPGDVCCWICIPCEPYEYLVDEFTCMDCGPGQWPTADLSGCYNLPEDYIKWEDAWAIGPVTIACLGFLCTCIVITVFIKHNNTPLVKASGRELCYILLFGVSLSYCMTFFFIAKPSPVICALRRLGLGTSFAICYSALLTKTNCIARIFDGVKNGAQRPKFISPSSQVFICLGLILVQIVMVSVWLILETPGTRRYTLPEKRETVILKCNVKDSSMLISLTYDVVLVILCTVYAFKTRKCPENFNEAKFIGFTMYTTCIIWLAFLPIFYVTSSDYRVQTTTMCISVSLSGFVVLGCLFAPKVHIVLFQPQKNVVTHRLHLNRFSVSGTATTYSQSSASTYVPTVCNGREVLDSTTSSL

Test [5] concerns the target Metabotropic glutamate receptor 5 (Rattus norvegicus) (UniProt P31424). Nature of the test: Positive allosteric modulation of rat mGlu5 receptor assessed as calcium mobilization by cell based fluorescence assay. In kind it is functional.

For `COc1ccccc1OCc1cc2n(n1)[C@H](C)CN(c1ccc(F)cc1)C2=O`, the half-inhibitory concentration (IC50) in test [1] came out at 2540 nM. The concentration giving a half-maximal response (EC50) in test [2] was more than 10000 nM. Moreover, the results for the Activity in test [3] and in test [4] were 63.7% and 2.32%, respectively. In addition, the outcome in test [5] was Active.
The like results for `C[C@@H]1CN(c2ccccc2C#N)C(=O)c2cc(COc3ccc(Cl)cn3)nn21` were, in that order, 429 nM, 4970 nM, 38.1%, 1.64% and “Active”.
The matching figures for `COc1cccc(OCc2cc3n(n2)[C@H](C)CN(c2ccc(F)cc2)C3=O)n1`: 1590 nM, more than 10000 nM, 31.2%, 1.94% and “Active”.
Regarding `C[C@@H]1CN(c2ccc(F)cc2)C(=O)c2cc(COc3ccc(Cl)cc3)nn21`, the IC50 in test [1] came out at 1170 nM. Also, in test [2], the EC50 is 604 nM. In addition, the values for the Activity in test [3] and in test [4] were 81.8% and 1.86%, respectively. Besides, the result in test [5] was Active.
As for `C[C@@H]1CN(c2ccccc2Cl)C(=O)c2cc(COc3ccc(Cl)cn3)nn21`, in test [1], the IC50 was 328 nM. Besides, in test [2], the EC50 was 5450 nM. The Activity in test [3] turned out to be 51%; in test [4], 1.87%. Besides, the result in test [5] was Active.
Turning to `C[C@@H]1CN(c2ccccc2F)C(=O)c2cc(COc3ccc(Cl)cn3)nn21`, the IC50 in test [1] turned out to be 226 nM. Besides, in test [2], the EC50 was found to be 3240 nM. Besides, the Activity came out at 57.3% in test [3] and 1.74% in test [4]. The outcome in test [5] was Active.
In the case of `Cc1ccccc1N1C[C@@H](C)n2nc(COc3ccc(Cl)cn3)cc2C1=O`, the IC50 in test [1] came to 571 nM. For the same compound, the EC50 in test [2] turned out to be 2280 nM. In addition, the figures for the Activity in test [3] and in test [4] were 80.7% and 1.95%, respectively. Besides, the result in test [5] was Active.
Take `C[C@@H]1CN(c2ccc(F)cc2)C(=O)c2cc(COc3ccccc3F)nn21`: the IC50 in test [1] came to 530 nM. Besides, in test [2], the EC50 amounted to 195 nM. Also, the Activity stood at 89.3% in test [3] and 2.9% in test [4]. The outcome in test [5] was Active.
The like results for `CCc1ccc(OCc2cc3n(n2)[C@H](C)CN(c2ccc(F)cc2)C3=O)cc1` were, in that order, 830 nM, 3210 nM, 50.8%, 2.29% and “Active”.
As to `C[C@@H]1CN(c2cc(F)ccc2C#N)C(=O)c2cc(COc3ccc(Cl)cn3)nn21`, the IC50 in test [1] was 529 nM. The concentration for a half-maximal effect (EC50) in test [2] was more than 30000 nM. Further, in test [4], the Activity turned out to be 1.55%.
With `COc1cccnc1OCc1cc2n(n1)[C@H](C)CN(c1ccc(F)cc1)C2=O`, the IC50 in test [1] came to 6760 nM. Further, in test [2], the EC50 is more than 30000 nM. Also, in test [4], the Activity is -1.14%.
The matching figures for `C[C@@H]1CN(c2ccncc2)C(=O)c2cc(COc3ccc(F)cn3)nn21`: 881 nM, more than 30000 nM and 0.77%.
The like results for `C[C@@H]1CN(c2ncccc2C#N)C(=O)c2cc(COc3ccc(Cl)cn3)nn21` were, in that order, 677 nM, more than 30000 nM and 1.35%.
The like results for `C[C@@H]1CN(c2ccc(F)cc2)C(=O)c2cc(COc3cccc(C(F)(F)F)n3)nn21` were, in that order, 2360 nM, more than 30000 nM and 2.06%.
`C[C@@H]1CN(c2ccc(F)cc2)C(=O)c2cc(COc3ccc(C(F)(F)F)cc3)nn21`: the IC50 in test [1] came to 1850 nM. For the same compound, the EC50 in test [2] is more than 30000 nM. In addition, in test [4], the Activity came out at 4.13%.
The like results for `C[C@@H]1CN(c2ccc(F)cc2)C(=O)c2cc(COc3ccc(OC(F)(F)F)cc3)nn21` were, in that order, 4070 nM, more than 30000 nM and 2.66%.
The matching figures for `C[C@@H]1CN(c2ccc(F)cc2)C(=O)c2cc(COc3ncccc3C(F)(F)F)nn21`: 2940 nM, more than 30000 nM and 2.11%.

One may read the IC50 as the concentration at which inhibition is half-maximal. The EC50 is the midpoint of the concentration-response curve.
